From ChEMBL document CHEMBL1130017, “Rationally designed inhibitors of inosine monophosphate dehydrogenase” (J Med Chem, 1997)

Target: T1, Inosine-5'-monophosphate dehydrogenase 2 (Homo sapiens, UniProt P12268)
Experiment: First order rate constant for inactivation of human Inosine-5'-monophosphate dehydrogenase 2
How it was run: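 Human type II IMPDH (2 µM) incubated at 23 °C with 20 µM compound (10-fold excess) in 0.1 M potassium phosphate pH 7.9, 0.5 M KCl, 3 mM EDTA, 10 mM DTT and 100 µg/mL BSA. Aliquots taken over time are assayed with 200 µM IMP and 400 µM NAD (8× Km). k_inact comes from a nonlinear first-order fit of remaining activity versus incubation time.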

k obs	SMILES
0.0528 s⁻¹	O=P(O)(O)OC[C@@H]1OC(n2cnc3c(O)nc(CCl)nc32)[C@@H](O)[C@H]1O (stereo partly drawn)
0.0164 s⁻¹	O=P(O)(O)OC[C@@H]1OC(n2cnc3c(O)nc(CF)nc32)[C@@H](O)[C@H]1O (stereo partly drawn)
0.0144 s⁻¹	C=Cc1nc(O)c2ncn(C3O[C@@H](COP(=O)(O)O)[C@H](O)[C@@H]3O)c2n1 (stereo partly drawn)

Target: T1, Inosine-5'-monophosphate dehydrogenase 2
Experiment: Concentration required for 50% inhibition of human Inosine-5'-monophosphate dehydrogenase 2 using Spectrophotometric assay
How it was run: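 Human type II IMPDH, 25 nM final, added to start the reaction. Mix holds 50 µM IMP, 100 µM NAD and varying inhibitor in 0.1 M potassium phosphate pH 7.4, 0.1 M KCl, 3 mM EDTA, 1 mM DTT and 100 µg/mL BSA. NADH formation is followed by absorbance at 340 nm in 1 cm cells. Fractional activity relative to the uninhibited rate is taken against inhibitor concentration.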

SMILES	IC50
O=P(O)(O)OC[C@@H]1OC(n2cnc3c(O)nc(C(F)F)nc32)[C@@H](O)[C@H]1O (stereo partly drawn)	> 1000 µM
O=P(O)(O)OC[C@@H]1OC(n2cnc3c(O)nc(CCc4ccccc4)nc32)[C@@H](O)[C@H]1O (stereo partly drawn)	460 µM
O=P(O)(O)OC[C@@H]1OC(n2cnc3c(O)nc(C(F)(F)F)nc32)[C@@H](O)[C@H]1O (stereo partly drawn)	> 1000 µM
Cc1nc(O)c2ncn(C3O[C@@H](COP(=O)(O)O)[C@H](O)[C@@H]3O)c2n1 (stereo partly drawn)	> 1000 µM

The remaining lines, values ahead:

IC50	SMILES
132 µM	O=c1[nH]c(CO)nc2c1ncn2C1O[C@@H](COP(=O)(O)O)[C@H](O)[C@@H]1O (stereo partly drawn)
37 µM	O=P(O)(O)OC[C@@H]1OC(n2cnc3c(O)nc(/C=C/c4ccccc4)nc32)[C@@H](O)[C@H]1O (stereo partly drawn)
1.32 µM	O=c1[nH]c(CCl)nc2c1ncn2C1O[C@@H](COP(=O)(O)O)[C@H](O)[C@@H]1O (stereo partly drawn)
1.2 µM	O=c1[nH]c(CF)nc2c1ncn2C1O[C@@H](COP(=O)(O)O)[C@H](O)[C@@H]1O (stereo partly drawn)
1 µM	C=Cc1nc2c(ncn2C2O[C@@H](COP(=O)(O)O)[C@H](O)[C@@H]2O)c(=O)[nH]1 (stereo partly drawn)
0.44 µM	O=P(O)(O)OC[C@@H]1OC(n2cnc3c(O)nc(C(O)O)nc32)[C@@H](O)[C@H]1O (stereo partly drawn)
